Laboratory results: ChEMBL document CHEMBL3872205, “Design, synthesis and evaluation of novel potent angiotensin II receptor 1 antagonists” (Eur J Med Chem, 2016)

Tests used:
[1] = AUC (0 to 72 hrs) in Wistar rat liver at 30 mg/kg, po by HPLC analysis; assay type: ADME, organism-based; parameters: time < 72 hr, dose 30 mg/kg, route oral
In short: (§1)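 Wistar rats (180 ± 20 g) were dosed orally at 10, 15 or 30 mg/kg. Heart, liver, spleen, lung, kidney and brain were collected at 0–72 h (n = 6 per point). Tissue was rinsed, blotted and homogenized in saline (0.25 g/1 mL), then spun at 10,000 × g. Supernatant was methanol-extracted, dried under nitrogen at 50 °C, reconstituted in methanol and run on C18 HPLC (acetonitrile 60%/water 40%, 1.0 mL/min).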

[2] = MRT (0 to infinity) in Wistar rat plasma at 30 mg/kg, po by HPLC analysis; assay type: ADME, organism-based
In short: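 Male Wistar rats (180 ± 20 g), 6 per dose group, each given a single oral dose. Blood was drawn by retro-orbital puncture into heparin at predose and at 0.5, 1, 2, 4, 6, 8, 12, 24, 48 and 72 h, then spun at 4000 × g and 4 °C. Plasma with internal standard was acetonitrile-precipitated, filtered and run on reverse-phase C18 HPLC (0.02 mol/L KH2PO4 55% / acetonitrile 45%, 1.0 mL/min). Calibration standards were 0.1–10 µg/mL, fitted by peak-height ratio with 1/conc² weighting.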

[3] = AUC (0 to infinity) in Wistar rat Heart at 30 mg/kg, po by HPLC analysis; assay type: ADME, organism-based; parameters: dose 30 mg/kg, route oral, time infinity; in short: as §1
[4] = Tmax in Wistar rat Heart at 15 mg/kg, po by HPLC analysis; assay type: ADME, organism-based
In short: (§2)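 Male Wistar rats (180 ± 20 g) received a single oral dose of 10, 15 or 30 mg/kg. Tissues were collected at 0, 0.5, 1, 2, 4, 6, 8, 12, 24, 48 and 72 h (n = 6 per point). Samples of 0.25 g were rinsed, then homogenized in saline (0.25 g/1 mL) and centrifuged at 10,000 × g. Supernatant was methanol-extracted, dried under nitrogen at 50 °C and reconstituted in methanol. Analysis was by C18 HPLC (acetonitrile 60% / water 40%, 1.0 mL/min).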

[5] = MRT (0 to 72 hrs) in Wistar rat kidney at 15 mg/kg, po by HPLC analysis; assay type: ADME, organism-based
In short: (§3)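 Tissue distribution in male Wistar rats given oral 10, 15 or 30 mg/kg; heart, liver, spleen, lung, kidney and brain collected predose and 0.5–72 h post-dose (n = 6 per time). Tissue rinsed in saline, homogenised 0.25 g/1 mL saline, methanol extraction, dried under nitrogen, reconstituted in methanol. Analysis by reverse-phase C18 HPLC, acetonitrile/water 60:40, 1.0 mL/min, ambient temperature.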

[6] = Toxicity in ICR mouse assessed as mortality at 2929.69 mg/kg, ig after 2 weeks; assay type: organism-based; conditions: in vivo, po
[7] = Half life in Wistar rat spleen at 10 mg/kg, po by HPLC analysis; assay type: ADME, organism-based; in short: as §3
[8] = Cmax in Wistar rat lung at 15 mg/kg, po by HPLC analysis; assay type: ADME, organism-based; parameters: dose 15 mg/kg, route oral; in short: as §3
[9] = Tmax in Wistar rat Heart at 10 mg/kg, po by HPLC analysis; assay type: ADME, organism-based; in short: as §2
[10] = AUC (0 to 72 hrs) in Wistar rat lung at 10 mg/kg, po by HPLC analysis; assay type: ADME, organism-based; parameters: time < 72 hr, dose 10 mg/kg, route oral; in short: as §1
[11] = AUC (0 to infinity) in Wistar rat brain at 10 mg/kg, po by HPLC analysis; assay type: ADME, organism-based; parameters: dose 10 mg/kg, route oral, time infinity; in short: as §1
[12] = AUC (0 to infinity) in Wistar rat liver at 15 mg/kg, po by HPLC analysis; assay type: ADME, organism-based; parameters: dose 15 mg/kg, route oral, time infinity; in short: as §1
[13] = MRT (0 to infinity) in Wistar rat spleen at 30 mg/kg, po by HPLC analysis; assay type: ADME, organism-based; in short: as §2
[14] = AUC (0 to infinity) in Wistar rat liver at 30 mg/kg, po by HPLC analysis; assay type: ADME, organism-based; parameters: dose 30 mg/kg, time infinity, route oral; in short: as §1
[15] = MRT (0 to 72 hrs) in Wistar rat Heart at 30 mg/kg, po by HPLC analysis; assay type: ADME, organism-based; in short: as §3
[16] = MRT (0 to 72 hrs) in Wistar rat spleen at 30 mg/kg, po by HPLC analysis; assay type: ADME, organism-based; in short: as §2
[17] = MRT (0 to infinity) in Wistar rat lung at 15 mg/kg, po by HPLC analysis; assay type: ADME, organism-based; in short: as §2
[18] = AUC (0 to infinity) in Wistar rat lung at 30 mg/kg, po by HPLC analysis; assay type: ADME, organism-based; parameters: dose 30 mg/kg, route oral, time infinity; in short: as §1
[19] = MRT (0 to infinity) in Wistar rat Heart at 15 mg/kg, po by HPLC analysis; assay type: ADME, organism-based; in short: as §2
[20] = AUC (0 to 72 hrs) in Wistar rat plasma at 10 mg/kg, po by HPLC analysis; assay type: ADME, organism-based; parameters: time < 72 hr, dose 10 mg/kg, route oral
In short: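 Male Wistar rats (180 ± 20 g, n = 6 per group) got one oral dose. Heparinized blood was taken by retro-orbital puncture before dosing and at 0.5–72 h. Plasma was spun at 4000 × g, 4 °C, 10 min, spiked with internal standard and protein-precipitated with acetonitrile. Analysis was reverse-phase C18 HPLC (0.02 mol/L KH2PO4 55%/acetonitrile 45%, 1.0 mL/min). Calibration used 0.1–10 µg/mL, peak-height ratio, weighting concentration^-2.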

[21] = MRT (0 to infinity) in Wistar rat lung at 30 mg/kg, po by HPLC analysis; assay type: ADME, organism-based; in short: as §2
[22] = MRT (0 to infinity) in Wistar rat kidney at 10 mg/kg, po by HPLC analysis; assay type: ADME, organism-based; in short: as §2
[23] = Half life in Wistar rat brain at 15 mg/kg, po by HPLC analysis; assay type: ADME, organism-based; in short: as §3
[24] = MRT (0 to 72 hrs) in Wistar rat Heart at 10 mg/kg, po by HPLC analysis; assay type: ADME, organism-based; in short: as §3
[25] = MRT (0 to 72 hrs) in Wistar rat kidney at 30 mg/kg, po by HPLC analysis; assay type: ADME, organism-based; in short: as §3
[26] = Half life in Wistar rat spleen at 15 mg/kg, po by HPLC analysis; assay type: ADME, organism-based; in short: as §3
[27] = MRT (0 to infinity) in Wistar rat brain at 15 mg/kg, po by HPLC analysis; assay type: ADME, organism-based; in short: as §2
[28] = AUC (0 to 72 hrs) in Wistar rat kidney at 15 mg/kg, po by HPLC analysis; assay type: ADME, organism-based; parameters: dose 15 mg/kg, time < 72 hr, route oral; in short: as §1
[29] = MRT (0 to 72 hrs) in Wistar rat brain at 10 mg/kg, po by HPLC analysis; assay type: ADME, organism-based; in short: as §3
[30] = AUC (0 to 72 hrs) in Wistar rat brain at 30 mg/kg, po by HPLC analysis; assay type: ADME, organism-based; parameters: dose 30 mg/kg, time < 72 hr, route oral; in short: as §1
[31] = Half life in Wistar rat Heart at 10 mg/kg, po by HPLC analysis; assay type: ADME, organism-based; in short: as §3
[32] = Cmax in Wistar rat liver at 10 mg/kg, po by HPLC analysis; assay type: ADME, organism-based; parameters: dose 10 mg/kg, route oral; in short: as §3
[33] = Toxicity in ig dosed ICR mouse assessed as mortality after 2 weeks; assay type: organism-based; conditions: in vivo, po

## CCCCC1=NC2(CCCC2)C(=O)N1Cc1ccc2c(ccn2-c2ccccc2-c2nnn[nH]2)c1
[1]
  AUC(0-t) at 72 h: 14500 ng·h/mL
[2]
  MRT inf: 16.1 h
[3]
  AUC(0-inf): 8760 ng·h/mL
[4]
  Tmax: 4.67 h
[5]
  MRT last: 19.4 h
[6]
  mortality at 336 h: 100%
[7]
  half-life: 17.9 h
[8]
  Cmax: 369 ng/mL
[9]
  Tmax: 4 h
[10]
  AUC(0-t) at 72 h: 745 ng·h/mL
[11]
  AUC(0-inf): 346 ng·h/mL
[12]
  AUC(0-inf): 23500 ng·h/mL
[13]
  MRT inf: 20.4 h
[14]
  AUC(0-inf): 15600 ng·h/mL
[15]
  MRT last: 16.2 h
[16]
  MRT last: 13.3 h
[17]
  MRT inf: 3.64 h
[18]
  AUC(0-inf): 2410 ng·h/mL
[19]
  MRT inf: 23.9 h
[20]
  AUC(0-t) at 72 h: 6110 ng·h/mL
[21]
  MRT inf: 4.1 h
[22]
  MRT inf: 25.3 h
[23]
  half-life: 2.59 h
[24]
  MRT last: 7.68 h
[25]
  MRT last: 24.9 h
[26]
  half-life: 7.57 h
[27]
  MRT inf: 11.6 h
[28]
  AUC(0-t) at 72 h: 5730 ng·h/mL
[29]
  MRT last: 8.1 h
[30]
  AUC(0-t) at 72 h: 1790 ng·h/mL
[31]
  half-life: 16.9 h
[32]
  Cmax: 721 ng/mL
[33]
  LD50 at 336 h: 1550 mg/kg
